Among the data in ChEMBL document CHEMBL3286380, “Design and synthesis of lupeol analogues and their glucose uptake stimulatory effect in L6 skeletal muscle cells” (Bioorg Med Chem Lett, 2014) are Activity and EC50 values, retold here.

The source made the active and inactive calls. The rule behind the calls is not given here.

The subject of experiment [1] is L6. Put plainly: Increase in 2-[3H]-deoxyglucose uptake in rat L6 cells at 10 uM after 16 hrs by scintillation counting analysis (reference value: 0%). The experiment is classed as functional.
The test system of experiment [2] is L6. Put plainly: Increase in 2-[3H]-deoxyglucose uptake in rat L6 cells after 16 hrs by scintillation counting analysis. The experiment is classed as functional, cell-based. The method, boiled down: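 Dose–response in L6 myotubes: vehicle (DMSO) or compound at 5, 10, 25 µM for 16 h before glucose uptake measurement; rosiglitazone 10 µM as positive control. Expressed as fold stimulation over control; mean ± SE of three independent experiments, each in triplicate.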

The test system of experiment [3] is L6. The experiment can be described thus: Potentiation of insulin-stimulated 2-[3H]-deoxyglucose uptake in rat L6 cells at 10 uM treated for 16 hrs followed by incubation for 3 hrs in serum free medium and insulin stimulation for 20 mins by scintillation counting analysis. The experiment is classed as functional, cell-based. The method in brief: (§1)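 Cells (L6 myotubes, 3T3-L1 adipocytes or HepG2 hepatic cells) treated with compound (10 µM) for 16 h, last 3 h serum-free, with or without insulin (100 nM, 20 min) before glucose uptake. Reported as fold stimulation over basal control; mean ± SE of three independent experiments, each in triplicate.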

Experiment [4] concerns the target T1, Solute carrier family 2, facilitated glucose transporter member 4 (Rattus norvegicus) (UniProt P19357).
T1 sequence (whole entry): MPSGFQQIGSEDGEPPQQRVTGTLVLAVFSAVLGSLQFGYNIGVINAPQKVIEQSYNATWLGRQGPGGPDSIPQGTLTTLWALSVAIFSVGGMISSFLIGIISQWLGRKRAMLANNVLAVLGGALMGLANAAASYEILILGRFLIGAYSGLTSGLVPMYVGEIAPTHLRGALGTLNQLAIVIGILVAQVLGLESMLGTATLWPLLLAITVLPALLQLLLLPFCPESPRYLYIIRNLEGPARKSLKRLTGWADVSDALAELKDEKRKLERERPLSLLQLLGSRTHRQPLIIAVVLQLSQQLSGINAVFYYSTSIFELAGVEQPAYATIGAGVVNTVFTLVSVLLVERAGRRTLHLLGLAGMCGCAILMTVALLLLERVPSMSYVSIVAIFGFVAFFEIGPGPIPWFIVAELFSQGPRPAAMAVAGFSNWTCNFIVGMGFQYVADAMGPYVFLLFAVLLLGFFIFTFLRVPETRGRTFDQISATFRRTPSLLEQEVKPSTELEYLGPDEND
The experiment can be described thus: Induction of GLUT4 translocation to cell surface in rat L6-GLUT4myc cells at 10 uM treated for 16 hrs followed by incubation for 3 hrs in serum free medium and insulin stimulation for 20 mins. The experiment is classed as cell-based. The method, boiled down: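 L6-GLUT4myc myotubes given compound (10 µM) for 16 h, the final 3 h in serum-free medium; a subset stimulated with insulin (100 nM) for 20 min before measuring surface GLUT4myc. Fold over basal control; mean ± SE, three independent experiments in triplicate.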

For experiment [5], the target named is T2, Insulin receptor substrate 1 (Rattus norvegicus) (UniProt P35570).
T2 sequence (whole entry): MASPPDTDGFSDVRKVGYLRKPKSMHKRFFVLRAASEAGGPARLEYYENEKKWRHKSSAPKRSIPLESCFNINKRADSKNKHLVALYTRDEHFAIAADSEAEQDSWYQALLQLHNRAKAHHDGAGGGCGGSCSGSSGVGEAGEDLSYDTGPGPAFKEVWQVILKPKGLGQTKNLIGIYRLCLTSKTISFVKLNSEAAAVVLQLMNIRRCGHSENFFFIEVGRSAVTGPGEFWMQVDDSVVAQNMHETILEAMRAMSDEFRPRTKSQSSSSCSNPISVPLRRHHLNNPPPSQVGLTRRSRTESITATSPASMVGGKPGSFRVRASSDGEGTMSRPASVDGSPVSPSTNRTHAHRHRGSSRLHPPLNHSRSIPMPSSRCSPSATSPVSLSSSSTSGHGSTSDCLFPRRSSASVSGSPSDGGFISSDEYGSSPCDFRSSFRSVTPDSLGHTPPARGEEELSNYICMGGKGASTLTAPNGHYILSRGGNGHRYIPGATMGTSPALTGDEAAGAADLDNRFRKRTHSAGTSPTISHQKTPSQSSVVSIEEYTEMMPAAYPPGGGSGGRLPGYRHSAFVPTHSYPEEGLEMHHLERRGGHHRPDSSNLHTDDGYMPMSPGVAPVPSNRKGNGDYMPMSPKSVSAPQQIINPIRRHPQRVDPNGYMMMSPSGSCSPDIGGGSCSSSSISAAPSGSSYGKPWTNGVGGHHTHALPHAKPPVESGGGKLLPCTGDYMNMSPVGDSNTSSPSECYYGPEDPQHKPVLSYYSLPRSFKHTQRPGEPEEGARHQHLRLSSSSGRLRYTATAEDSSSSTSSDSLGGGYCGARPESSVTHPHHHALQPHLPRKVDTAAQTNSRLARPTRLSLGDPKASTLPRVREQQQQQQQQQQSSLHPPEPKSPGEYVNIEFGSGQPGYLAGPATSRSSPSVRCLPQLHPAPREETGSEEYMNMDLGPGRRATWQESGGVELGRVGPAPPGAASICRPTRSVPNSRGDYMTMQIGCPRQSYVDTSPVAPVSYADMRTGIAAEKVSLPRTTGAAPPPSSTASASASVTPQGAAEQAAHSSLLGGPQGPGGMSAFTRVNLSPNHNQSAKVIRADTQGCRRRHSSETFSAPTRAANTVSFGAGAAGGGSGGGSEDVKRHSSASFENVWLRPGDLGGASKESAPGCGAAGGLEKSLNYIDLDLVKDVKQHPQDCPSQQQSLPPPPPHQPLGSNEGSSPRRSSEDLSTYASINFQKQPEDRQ
The experiment can be described thus: Increase in IRS-1 phosphorylation in rat L6 cells at 10 uM treated for 16 hrs followed by incubation for 3 hrs in serum free medium and insulin stimulation for 20 mins by Western blot analysis. The experiment is classed as cell-based. The method, boiled down:
(§2)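 L6 myotubes were exposed to compound (10 μM) for 16 h, serum-free for the last 3 h. One subset then received insulin (100 nM) for 20 min. Cells were lysed and equal protein amounts were western blotted. Densitometry gave pIRβ/IRβ, pIRS-1/IRS-1 and pAKT/AKT ratios. Three independent experiments, mean SEM.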

For experiment [6], the target named is T2, Insulin receptor substrate 1 (Rattus norvegicus). Put plainly: Increase in IRS-1-mediated Akt phosphorylation in rat L6 cells at 10 uM treated for 16 hrs followed by incubation for 3 hrs in serum free medium and insulin stimulation for 20 mins by Western blot analysis. The experiment is classed as cell-based. The method in brief:
as §2

Experiment [7] has as its target Insulin receptor (Rattus norvegicus) (UniProt P15127). Put plainly: Effect on IR-beta phosphorylation in rat L6 cells at 10 uM treated for 16 hrs followed by incubation for 3 hrs in serum free medium and insulin stimulation for 20 mins by Western blot analysis. The experiment is classed as cell-based. The method, boiled down:
as §2

The target in experiment [8] is 5'-AMP-activated protein kinase catalytic subunit alpha-1 (Rattus norvegicus) (UniProt P54645). The experiment can be described thus: Effect on AMPK-alpha phosphorylation at Thr-172 residue in rat L6 cells at 10 uM after 16 hrs by immunoblot analysis. The experiment is classed as cell-based. The method, boiled down: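 L6 myotubes exposed to compound (10 µM) for 16 h, then lysed; western blot for phospho-AMPK (Thr-172), quantified by densitometry relative to total AMPK. Mean ± SEM of three independent experiments.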
Chain of 5'-AMP-activated protein kinase catalytic subunit alpha-1 (Rattus norvegicus) (P54645 whole entry): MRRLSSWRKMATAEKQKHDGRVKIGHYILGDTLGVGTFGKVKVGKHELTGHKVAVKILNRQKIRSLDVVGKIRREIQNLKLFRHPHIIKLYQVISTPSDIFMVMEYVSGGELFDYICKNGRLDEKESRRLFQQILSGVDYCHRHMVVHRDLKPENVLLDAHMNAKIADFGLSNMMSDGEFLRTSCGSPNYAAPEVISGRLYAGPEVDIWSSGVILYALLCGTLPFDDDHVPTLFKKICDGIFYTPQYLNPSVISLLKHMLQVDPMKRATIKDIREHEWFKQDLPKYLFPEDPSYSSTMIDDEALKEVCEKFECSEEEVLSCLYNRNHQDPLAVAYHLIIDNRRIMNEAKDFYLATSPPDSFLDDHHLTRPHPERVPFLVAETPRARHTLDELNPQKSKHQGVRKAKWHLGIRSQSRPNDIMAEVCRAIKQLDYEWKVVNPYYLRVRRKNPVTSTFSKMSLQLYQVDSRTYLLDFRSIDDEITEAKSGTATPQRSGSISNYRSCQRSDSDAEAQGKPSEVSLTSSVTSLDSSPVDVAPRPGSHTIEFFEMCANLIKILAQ

Experiment [9] relates to 3T3-L1. The experiment can be described thus: Potentiation of insulin-stimulated 2-[3H]-deoxyglucose uptake in mouse 3T3L1 cells at 10 uM treated for 16 hrs followed by incubation for 3 hrs in serum free medium and insulin stimulation for 20 mins by scintillation counting analysis. The experiment is classed as functional, cell-based. The method, boiled down: as §1
Experiment [10] has as its system HepG2. Put plainly: Potentiation of insulin-stimulated 2-[3H]-deoxyglucose uptake in human HepG2 cells at 10 uM treated for 16 hrs followed by incubation for 3 hrs in serum free medium and insulin stimulation for 20 mins by scintillation counting analysis. The experiment is classed as functional, cell-based. The method in brief:
as §1

Experiment [11] concerns L6. The experiment can be described thus: Potentiation of insulin-stimulated 2-[3H]-deoxyglucose uptake in rat L6 cells at 10 uM treated for 16 hrs followed by incubation for 3 hrs in serum free medium and insulin stimulation for 20 mins by scintillation counting analysis in presence of PI3K inhibitor wortmannin. The experiment is classed as functional, cell-based. The method, boiled down:
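L6 myotubes were given compound (10 μM) for 16 h, with or without wortmannin (50 nM). Insulin treatment followed, then glucose uptake was measured. Values are expressed as fold stimulation over basal control.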

Chain of Insulin receptor (Rattus norvegicus) (P15127 27-759 limits assumed): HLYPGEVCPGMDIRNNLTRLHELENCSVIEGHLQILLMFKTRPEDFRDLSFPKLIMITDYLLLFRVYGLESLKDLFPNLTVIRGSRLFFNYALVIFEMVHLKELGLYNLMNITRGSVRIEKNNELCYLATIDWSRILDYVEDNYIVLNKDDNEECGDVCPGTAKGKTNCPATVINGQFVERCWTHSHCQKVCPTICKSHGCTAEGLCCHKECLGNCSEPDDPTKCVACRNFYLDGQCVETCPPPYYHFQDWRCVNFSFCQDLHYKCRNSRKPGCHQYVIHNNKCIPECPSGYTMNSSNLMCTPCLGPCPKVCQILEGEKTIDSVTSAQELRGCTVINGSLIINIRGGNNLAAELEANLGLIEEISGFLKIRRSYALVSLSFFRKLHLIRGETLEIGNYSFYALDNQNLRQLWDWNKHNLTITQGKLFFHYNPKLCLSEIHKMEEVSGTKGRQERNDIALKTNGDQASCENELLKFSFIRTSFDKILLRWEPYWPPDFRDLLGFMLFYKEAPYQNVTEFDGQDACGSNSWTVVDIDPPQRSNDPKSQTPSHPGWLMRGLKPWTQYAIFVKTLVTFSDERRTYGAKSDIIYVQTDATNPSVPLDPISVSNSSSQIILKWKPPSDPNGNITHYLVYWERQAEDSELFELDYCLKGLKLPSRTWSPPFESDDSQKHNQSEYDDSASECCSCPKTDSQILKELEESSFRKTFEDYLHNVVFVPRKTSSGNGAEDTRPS
Chain of Insulin receptor (Rattus norvegicus) (P15127 764-1383 limits assumed): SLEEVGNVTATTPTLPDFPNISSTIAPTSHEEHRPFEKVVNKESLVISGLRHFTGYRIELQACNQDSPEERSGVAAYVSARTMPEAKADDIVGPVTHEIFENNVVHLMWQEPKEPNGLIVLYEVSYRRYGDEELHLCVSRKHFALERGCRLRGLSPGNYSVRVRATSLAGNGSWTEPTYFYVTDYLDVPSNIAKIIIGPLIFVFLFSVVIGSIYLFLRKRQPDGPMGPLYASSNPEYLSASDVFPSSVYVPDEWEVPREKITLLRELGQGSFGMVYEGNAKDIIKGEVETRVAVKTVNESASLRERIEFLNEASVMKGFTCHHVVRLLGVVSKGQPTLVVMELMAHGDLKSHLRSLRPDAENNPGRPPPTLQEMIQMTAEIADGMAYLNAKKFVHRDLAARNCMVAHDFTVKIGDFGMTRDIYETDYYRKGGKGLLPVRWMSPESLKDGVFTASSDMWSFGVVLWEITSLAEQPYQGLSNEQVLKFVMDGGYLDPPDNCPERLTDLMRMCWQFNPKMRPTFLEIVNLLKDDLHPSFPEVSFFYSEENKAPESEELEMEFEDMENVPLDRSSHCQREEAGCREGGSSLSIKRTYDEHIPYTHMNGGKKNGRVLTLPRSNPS

On to `CC(C)C(Br)C(=O)O[C@H]1CC[C@]2(C)[C@H]3CC[C@@H]4[C@H]5[C@H]([C@H]6C=NN(C(=O)C(Br)C(C)C)C6)CC[C@]5(C)CC[C@@]4(C)[C@]3(C)CC[C@H]2C1(C)C` (some centres not stated), for which, in experiment [1], the Activity turned out to be 8.4%.

As to `C#CCOCC(=C)[C@@H]1CC[C@]2(C)CC[C@]3(C)[C@H](CC[C@@H]4[C@@]5(C)CC[C@H](OC(C)=O)C(C)(C)[C@@H]5CC[C@]43C)[C@@H]12`, the Activity in experiment [1] worked out at 19.2%.

`CC1(C)[C@@H](OC(=O)CCc2ccc(Cl)cc2)CC[C@]2(C)[C@H]3CC[C@@H]4[C@H]5[C@H]([C@H]6C=NN(C(=O)CCc7ccc(Cl)cc7)C6)CC[C@]5(C)CC[C@@]4(C)[C@]3(C)CC[C@@H]12` gave an Activity in [1] of 2.8%.

`C=C(C=O)[C@@H]1CC[C@]2(C)CC[C@]3(C)[C@H](CC[C@@H]4[C@@]5(C)CC[C@H](OC(=O)CCc6ccc(Cl)cc6)C(C)(C)[C@@H]5CC[C@]43C)[C@@H]12` yielded an Activity in [1] of 0.5%.

As for `CC1(C)[C@@H](O)CC[C@]2(C)[C@H]3CC[C@@H]4[C@H]5[C@H]([C@H]6C=NNC6)CC[C@]5(C)CC[C@@]4(C)[C@]3(C)CC[C@@H]12`, the Activity in [1] worked out at 16.1%.

`C=CCOCC(=C)[C@@H]1CC[C@]2(C)CC[C@]3(C)[C@H](CC[C@@H]4[C@@]5(C)CC[C@H](OC(C)=O)C(C)(C)[C@@H]5CC[C@]43C)[C@@H]12`: in [1], the Activity came to 8.5%.

Compound `C=C(CO)[C@@H]1CC[C@]2(C)CC[C@]3(C)[C@H](CC[C@@H]4[C@@]5(C)CC[C@H](OC(C)=O)C(C)(C)[C@@H]5CC[C@]43C)[C@@H]12` had an Activity in [1] of 22.2%.

For the compound `C=C(C=O)[C@@H]1CC[C@]2(C)CC[C@]3(C)[C@H](CC[C@@H]4[C@@]5(C)CC[C@H](O)C(C)(C)[C@@H]5CC[C@]43C)[C@@H]12`, the Activity in experiment [1] was 173.1%; in experiment [2], “Dose-dependent effect”. Moreover, the EC50 in experiment [2] stood at 4.2 µM. For the same compound, the outcome in experiment [3], in [4], in [5], in experiment [6], in experiment [9] and in experiment [10] was Active. The outcome in experiment [7], in experiment [8] and in [11] was inactive.

In experiment [1], `C=C(C)[C@@H]1CC[C@]2(C)CC[C@]3(C)[C@H](CC[C@@H]4[C@@]5(C)CC[C@H](O)C(C)(C)[C@@H]5CC[C@]43C)[C@@H]12` [LUPEOL] gave an Activity of 26.8%.

In experiment [1], `CN(CCOc1ccc(CC2SC(=O)NC2=O)cc1)c1ccccn1` (configuration not stated) [ROSIGLITAZONE] gave an Activity of 112.4%. The compound further came in with an EC50 in experiment [2] of 4.8 µM.

Compound `CC1(C)[C@@H](O)CC[C@]2(C)[C@H]3CC[C@@H]4[C@H]5[C@H]([C@H]6C=NOC6c6ccccc6)CC[C@]5(C)CC[C@@]4(C)[C@]3(C)CC[C@@H]12` (some centres not stated) came in with an Activity in experiment [1] of 13.2%.

With `CC1(C)[C@@H](OC(=O)/C=C/c2ccccc2)CC[C@]2(C)[C@H]3CC[C@@H]4[C@H]5[C@H](C6C=NN(C(=O)/C=C/c7ccccc7)C6)CC[C@]5(C)CC[C@@]4(C)[C@]3(C)CC[C@@H]12` (some centres not stated), the Activity in experiment [1] was 107.3%; in experiment [2], “Dose-dependent effect”. Further, in experiment [2], a half-maximal effect (EC50) was put at 4.9 µM. The outcome in experiment [3], in [4], in experiment [5], in experiment [6], in experiment [9] and in experiment [10] was Active. The outcome in experiment [7], in experiment [8] and in [11] was inactive.

In experiment [1], `C=CC1=COC[C@@H]1[C@@H]1CC[C@]2(C)CC[C@]3(C)[C@H](CC[C@@H]4[C@@]5(C)CC[C@H](OC(C)=O)C(C)(C)[C@@H]5CC[C@]43C)[C@@H]12` registered an Activity of 2.1%.

Consider `C=C(C=O)[C@@H]1CC[C@]2(C)CC[C@]3(C)[C@H](CC[C@@H]4[C@@]5(C)CC[C@H](OC(=O)/C=C/c6ccccc6)C(C)(C)[C@@H]5CC[C@]43C)[C@@H]12`, for which the Activity in experiment [1] is 98.3%; in experiment [2], “Dose-dependent effect”. The compound also displayed an EC50 in experiment [2] of 6.2 µM. For the same compound, the outcome in [3], in experiment [4], in experiment [9] and in experiment [10] was Active. The outcome in experiment [8] was inactive.

As for `CC(=O)O[C@H]1CC[C@]2(C)[C@H]3CC[C@@H]4[C@H]5[C@H]([C@@H]6C=COC6)CC[C@]5(C)CC[C@@]4(C)[C@]3(C)CC[C@H]2C1(C)C`, in experiment [1], the Activity is listed as 3.6%.

In experiment [1], `CC1(C)[C@@H](O)CC[C@]2(C)[C@H]3CC[C@@H]4[C@H]5[C@H]([C@@H](C=O)C(O)c6ccccc6)CC[C@]5(C)CC[C@@]4(C)[C@]3(C)CC[C@@H]12` (some centres not stated) returned an Activity of 6.4%.

In turn, `C=C(C=O)[C@@H]1CC[C@]2(C)CC[C@]3(C)[C@H](CC[C@@H]4[C@@]5(C)CC[C@H](OC(=O)C(Br)C(C)C)C(C)(C)[C@@H]5CC[C@]43C)[C@@H]12` (some centres not stated) registered an Activity in experiment [1] of 3.1%.
